Positions of bridges follow the written chain, without caps; N, C: chain ends. Non-standard residues stand in square brackets, D forms with d. Residues, ends and D or L forms follow the SMILES beside them. Phe(4-NO2) = N[C@@H](Cc1ccc([N+](=O)[O-])cc1)C(=O)O; dDip = N[C@@H](C(=O)O)C(c1ccccc1)c1ccccc1; Dip = N[C@H](C(=O)O)C(c1ccccc1)c1ccccc1; 2Nal = N[C@@H](Cc1ccc2ccccc2c1)C(=O)O; d2Nal = N[C@H](Cc1ccc2ccccc2c1)C(=O)O; 3Pal = N[C@@H](Cc1cccnc1)C(=O)O
Tests used:
[1] = molecular target: Somatostatin receptor type 1 (Homo sapiens, UniProt P30872); assay: Binding affinity towards cloned human somatostatin 1 (hsst) receptor
Chain of Somatostatin receptor type 1 (P30872 whole entry): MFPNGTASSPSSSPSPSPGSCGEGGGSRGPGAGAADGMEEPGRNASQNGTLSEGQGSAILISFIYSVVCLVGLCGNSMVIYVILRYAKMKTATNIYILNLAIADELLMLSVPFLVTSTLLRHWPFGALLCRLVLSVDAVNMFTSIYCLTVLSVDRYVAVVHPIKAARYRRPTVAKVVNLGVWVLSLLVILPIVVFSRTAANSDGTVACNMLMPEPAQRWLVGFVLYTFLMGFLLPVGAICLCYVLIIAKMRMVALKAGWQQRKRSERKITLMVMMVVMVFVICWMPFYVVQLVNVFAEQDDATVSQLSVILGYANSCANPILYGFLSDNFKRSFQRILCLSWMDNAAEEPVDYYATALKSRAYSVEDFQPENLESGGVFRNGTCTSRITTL
In short: (§1)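 Membranes from CHO-K1 cells stably transfected with the human receptor subtype (calcium phosphate transfection, G418 selection), homogenised and washed in Tris-HCl. Separated by filtration on PEI-soaked GF/C filters; nonspecific binding with 1.0 µM SRIF.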

[2] = molecular target: Somatostatin receptor type 2 (Homo sapiens, UniProt P30874); assay: Binding affinity towards cloned human somatostatin 2 (hsst) receptor; in short: as §1
Chain of Somatostatin receptor type 2 (P30874 whole entry): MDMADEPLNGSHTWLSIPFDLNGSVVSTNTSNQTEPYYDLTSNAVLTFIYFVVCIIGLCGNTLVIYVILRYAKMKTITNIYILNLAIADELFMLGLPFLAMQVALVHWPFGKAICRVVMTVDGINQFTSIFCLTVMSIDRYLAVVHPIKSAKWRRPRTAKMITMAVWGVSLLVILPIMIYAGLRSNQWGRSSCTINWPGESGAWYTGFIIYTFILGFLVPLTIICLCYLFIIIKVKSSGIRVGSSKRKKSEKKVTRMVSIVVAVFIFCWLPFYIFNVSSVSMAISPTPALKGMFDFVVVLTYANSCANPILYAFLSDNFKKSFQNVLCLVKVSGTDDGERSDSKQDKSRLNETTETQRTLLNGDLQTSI

[3] = molecular target: Somatostatin receptor type 3 (Homo sapiens, UniProt P32745); assay: Binding affinity towards cloned human somatostatin 3 (hsst) receptor; in short: as §1
Chain of Somatostatin receptor type 3 (P32745 whole entry): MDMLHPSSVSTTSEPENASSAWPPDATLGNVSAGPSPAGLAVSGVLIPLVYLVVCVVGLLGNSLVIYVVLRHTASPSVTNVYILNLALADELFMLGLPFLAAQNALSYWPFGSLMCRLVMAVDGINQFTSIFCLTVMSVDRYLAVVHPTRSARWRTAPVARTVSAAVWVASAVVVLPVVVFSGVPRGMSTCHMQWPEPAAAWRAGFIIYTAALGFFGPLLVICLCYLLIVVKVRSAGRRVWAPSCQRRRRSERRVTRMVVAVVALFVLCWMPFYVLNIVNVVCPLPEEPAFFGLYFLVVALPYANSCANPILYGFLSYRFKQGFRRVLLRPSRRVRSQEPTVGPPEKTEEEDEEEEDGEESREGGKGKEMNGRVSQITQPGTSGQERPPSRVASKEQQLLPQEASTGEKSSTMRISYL

[4] = molecular target: Somatostatin receptor type 4 (Homo sapiens, UniProt P31391); assay: Binding affinity towards cloned human somatostatin 4 (hsst) receptor
Chain of Somatostatin receptor type 4 (P31391 whole entry): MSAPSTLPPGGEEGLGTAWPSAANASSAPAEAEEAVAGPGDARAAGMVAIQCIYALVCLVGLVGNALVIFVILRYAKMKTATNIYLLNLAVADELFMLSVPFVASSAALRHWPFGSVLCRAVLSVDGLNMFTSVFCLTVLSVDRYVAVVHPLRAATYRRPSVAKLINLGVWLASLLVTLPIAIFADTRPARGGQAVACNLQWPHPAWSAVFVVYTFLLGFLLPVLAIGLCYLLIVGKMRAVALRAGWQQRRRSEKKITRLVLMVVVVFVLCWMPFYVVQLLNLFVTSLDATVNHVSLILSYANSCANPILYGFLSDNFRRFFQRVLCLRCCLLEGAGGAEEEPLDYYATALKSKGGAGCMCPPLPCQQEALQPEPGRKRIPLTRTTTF

[5] = molecular target: Somatostatin receptor type 5 (Homo sapiens, UniProt P35346); assay: Binding affinity towards cloned human somatostatin 5 (hsst) receptor; in short: as §1
Chain of Somatostatin receptor type 5 (P35346 whole entry): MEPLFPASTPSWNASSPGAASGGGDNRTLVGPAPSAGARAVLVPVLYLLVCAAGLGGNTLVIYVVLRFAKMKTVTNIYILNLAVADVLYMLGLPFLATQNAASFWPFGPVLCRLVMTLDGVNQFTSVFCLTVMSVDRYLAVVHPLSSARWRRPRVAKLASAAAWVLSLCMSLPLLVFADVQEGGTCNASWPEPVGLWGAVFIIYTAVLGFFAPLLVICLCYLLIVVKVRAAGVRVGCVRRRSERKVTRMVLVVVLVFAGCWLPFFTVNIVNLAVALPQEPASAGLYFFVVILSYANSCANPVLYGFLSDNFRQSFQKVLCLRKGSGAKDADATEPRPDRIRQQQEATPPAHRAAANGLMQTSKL

Somatostatin receptor = assay: Compound was tested for in vitro SRIF inhibition of GH release in rats; format: functional
In short: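 Adult male rat anterior pituitary cells, dispersed with trypsin/DNase, cultured 4-5 days. Then 3 h at 37 °C in medium 199 with 1% BSA, GHRH(1-29)NH2 1 nM and SRIF 1 nM, with analogue at six doses (up to 10 µM, some to 100 µM), triplicate wells. GH in medium measured by double-antibody RIA. Antagonist IC50 taken from n separate dose-response curves.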

SMILES	IC50 [1] [nM]	Ki [2] [nM]	IC50 [3] [nM]	IC50 [4] [nM]	Ki [5] [nM]	IC50 (Somatostatin receptor) [nM]
CC(C)[C@@H]1NC(=O)[C@H](CCCCN)NC(=O)[C@@H](Cc2c[nH]c3ccccc23)NC(=O)[C@H](Cc2ccc(O)cc2)NC(=O)[C@H](NC(=O)[C@H](N)Cc2ccc3ccccc3c2)CSSC[C@@H](C(=O)N[C@H](C(N)=O)[C@@H](C)O)NC1=O	1580	306				
CC(C)[C@@H]1NC(=O)[C@H](CCCCN)NC(=O)[C@@H](Cc2c[nH]c3ccccc23)NC(=O)[C@H](Cc2ccc(O)cc2)NC(=O)[C@@H](NC(=O)[C@H](N)Cc2ccc3ccccc3c2)CSSC[C@H](C(=O)N[C@H](C(N)=O)[C@@H](C)O)NC1=O	4840	350	1000			
CC(C)[C@@H]1NC(=O)[C@H](CCCCN)NC(=O)[C@@H](Cc2c[nH]c3ccccc23)NC(=O)[C@H](Cc2ccc(O)cc2)NC(=O)[C@H](NC(=O)[C@@H](N)Cc2ccc3ccccc3c2)CSSC[C@@H](C(=O)N[C@@H](Cc2ccc3ccccc3c2)C(N)=O)NC1=O	2000	37.6	161	1000	302	
CC(C)[C@@H]1NC(=O)[C@H](CCCCN)NC(=O)[C@@H](Cc2c[nH]c3ccccc23)NC(=O)[C@H](Cc2ccc(O)cc2)NC(=O)[C@@H](NC(=O)[C@@H](N)Cc2ccc3ccccc3c2)CSSC[C@H](C(=O)N[C@@H](Cc2ccc3ccccc3c2)C(N)=O)NC1=O						35.3
CC(C)[C@H](NC(=O)[C@H](CCCCN)NC(=O)[C@@H](Cc1c[nH]c2ccccc12)NC(=O)[C@H](Cc1ccc(O)cc1)NC(=O)[C@@H](Cc1ccc(Cl)cc1)NC(=O)[C@@H](N)Cc1ccccc1)C(=O)N[C@@H](Cc1ccccc1)C(=O)N[C@H](C(N)=O)[C@@H](C)O	1000	797	648	1000	2740	
C[C@@H](O)[C@H](NC(=O)[C@H](Cc1ccccc1)NC(=O)[C@@H](NC(=O)[C@H](CCCCN)NC(=O)[C@@H](Cc1c[nH]c2ccccc12)NC(=O)[C@H](Cc1ccc(O)cc1)NC(=O)[C@@H](Cc1ccccc1)NC(=O)[C@@H](N)Cc1ccccc1)[C@@H](C)O)C(N)=O	1000	445	216	1000	1180	
CC(C)[C@@H]1NC(=O)[C@H](CCCCN)NC(=O)[C@@H](Cc2c[nH]c3ccccc23)NC(=O)[C@H](Cc2ccc(O)cc2)NC(=O)[C@H](NC(=O)[C@H](N)Cc2ccccc2)C(C)(C)SSC[C@@H](C(=O)N[C@H](C(N)=O)[C@@H](C)O)NC1=O	1000	2550	821	1000		
CC(=O)N[C@@H]1CSSC[C@@H](C(=O)N[C@H](C(N)=O)[C@@H](C)O)NC(=O)[C@H](C(C)C)NC(=O)[C@H](CCCCN)NC(=O)[C@@H](Cc2c[nH]c3ccccc23)NC(=O)[C@H](Cc2ccc(O)cc2)NC1=O	1000	1000	1000	1000	1000	
CC[C@@H]1NC(=O)[C@H](CCCCN)NC(=O)[C@@H](Cc2c[nH]c3ccccc23)NC(=O)[C@H](Cc2ccc(O)cc2)NC(=O)[C@H](NC(=O)[C@H](N)Cc2ccccc2)CSSC[C@@H](C(=O)N[C@H](C(N)=O)[C@@H](C)O)NC1=O	1000	183	140	1000		
CC(C)[C@@H]1NC(=O)[C@H](CCCCN)NC(=O)[C@@H](Cc2c[nH]c3ccccc23)NC(=O)[C@H](Cc2ccc(O)cc2)NC(=O)[C@H](NC(=O)[C@@H](N)Cc2ccc3ccccc3c2)CSSC[C@@H](C(=O)N[C@H](C(N)=O)[C@@H](C)O)NC1=O	2160	118	733			
C[C@@H](O)[C@@H]1NC(=O)[C@H](CCCCN)NC(=O)[C@@H](Cc2c[nH]c3ccccc23)NC(=O)[C@H](Cc2ccccc2)NC(=O)[C@H](Cc2ccccc2)NC(=O)[C@H](N)CSSC[C@H](C(N)=O)NC(=O)[C@H](Cc2ccccc2)NC1=O	723	34.8	5.6		28	
C[C@@H](O)[C@H](NC(=O)[C@@H]1CSSC[C@@H](NC(=O)[C@H](N)Cc2ccccc2)C(=O)N[C@@H](Cc2cccnc2)C(=O)N[C@H](Cc2c[nH]c3ccccc23)C(=O)N[C@@H](CCCCN)C(=O)N[C@@H]([C@@H](C)O)C(=O)N1)C(N)=O	1000	566	1360	1000	1000	
CC(C)[C@@H]1NC(=O)[C@H](CCCCN)NC(=O)[C@@H](Cc2c[nH]c3ccccc23)NC(=O)[C@H](Cc2cccnc2)NC(=O)[C@H](NC(=O)[C@@H](N)Cc2ccc3ccccc3c2)CSSC[C@@H](C(=O)N[C@@H](Cc2cccc(-c3ccccc3)c2)C(N)=O)NC1=O						56
CC(C)NC(=O)[C@@H]1CSSC[C@@H](NC(=O)[C@@H](N)Cc2ccc3ccccc3c2)C(=O)N[C@@H](Cc2ccc(O)cc2)C(=O)N[C@H](Cc2c[nH]c3ccccc23)C(=O)N[C@@H](CCCCN)C(=O)N[C@@H](C(C)C)C(=O)N1	1000	435	1230	1000		
CC(C)[C@@H]1NC(=O)[C@H](CCCCN)NC(=O)[C@@H](Cc2c[nH]c3ccccc23)NC(=O)[C@H](Cc2ccc(O)cc2)NC(=O)[C@H](NC(=O)[C@@H](N)Cc2ccc3ccccc3c2)CSSC[C@@H](C(=O)NC(C)(C)C)NC1=O						108600
CC(C)[C@H](NC(=O)[C@H](CCCCN)NC(=O)[C@@H](Cc1c[nH]c2ccccc12)NC(=O)[C@H](Cc1ccc(O)cc1)NC(=O)[C@@H](Cc1ccc(Cl)cc1)NC(=O)[C@H](N)Cc1ccc2ccccc2c1)C(=O)N[C@@H](Cc1ccccc1)C(=O)N[C@@H](Cc1ccc2ccccc2c1)C(N)=O	1000	526	619	1000	178	
CC(C)[C@@H]1NC(=O)[C@H](CCCCN)NC(=O)[C@@H](Cc2c[nH]c3ccccc23)NC(=O)[C@H](Cc2ccc(O)cc2)NC(=O)[C@@H](C)N(C)C(=O)[C@H](Cc2ccccc2)NC1=O	1000		404		1000	
CC(C)[C@H](NC(=O)[C@H](CCCCN)NC(=O)[C@@H](Cc1c[nH]c2ccccc12)NC(=O)[C@H](Cc1ccc(O)cc1)NC(=O)[C@@H](Cc1ccc(Cl)cc1)NC(=O)[C@@H](N)Cc1ccc2ccccc2c1)C(=O)N[C@@H](Cc1ccccc1)C(=O)N[C@@H](Cc1ccc2ccccc2c1)C(N)=O	1000	1000	1610	1000	1960	
CC(C)[C@@H]1NC(=O)[C@H](CCCCN)NC(=O)[C@@H](Cc2c[nH]c3ccccc23)NC(=O)[C@H](Cc2ccc(O)cc2)NC(=O)[C@H](NC(=O)[C@H](N)Cc2ccc3ccccc3c2)CSSC[C@@H](C(=O)N[C@H](Cc2ccc3ccccc3c2)C(N)=O)NC1=O	1660	82.9	1080	1000	358	
CC(C)[C@@H]1NC(=O)[C@H](CCCCN)NC(=O)[C@@H](Cc2c[nH]c3ccccc23)NC(=O)[C@H](Cc2ccc(O)cc2)NC(=O)[C@H](NC(=O)[C@@H](N)Cc2c[nH]c3ccccc23)CSSC[C@@H](C(=O)N[C@H](Cc2ccc3ccccc3c2)C(N)=O)NC1=O (H-W[dC]Y[dW]KVC[d2Nal]-NH2; disulfide 2-7)	588	77.2	649	1000	221	
CC(C)[C@@H]1NC(=O)[C@H](CCCCN)NC(=O)[C@@H](Cc2c[nH]c3ccccc23)NC(=O)[C@H](Cc2c[nH]cn2)NC(=O)[C@H](NC(=O)[C@@H](N)Cc2ccc3ccccc3c2)CSSC[C@@H](C(=O)N[C@@H](C(N)=O)C(c2ccccc2)c2ccccc2)NC1=O (H-[2Nal][dC]H[dW]KVC[dDip]-NH2; disulfide 2-7)	1090		1200	1000	1000	
CC(C)[C@@H]1NC(=O)[C@H](CCCCN)NC(=O)[C@@H](Cc2c[nH]c3ccccc23)NC(=O)[C@H](Cc2cccnc2)NC(=O)[C@H](NC(=O)[C@@H](N)Cc2ccc3ccccc3c2)CSSC[C@@H](C(=O)N[C@H](C(N)=O)C(c2ccccc2)c2ccccc2)NC1=O (H-[2Nal][dC][3Pal][dW]KVC[Dip]-NH2; disulfide 2-7)	1000	355	903	1000	1000	
CC(C)[C@@H]1NC(=O)[C@H](CCCCN)NC(=O)[C@@H](Cc2c[nH]c3ccccc23)NC(=O)[C@H](Cc2ccc(O)cc2)NC(=O)[C@H](NC(=O)[C@@H](N)Cc2ccc([N+](=O)[O-])cc2)CSSC[C@@H](C(=O)N[C@@H](Cc2ccc(O)cc2)C(N)=O)NC1=O (H-[Phe(4-NO2)][dC]Y[dW]KVCY-NH2; disulfide 2-7)	3220	23.4	177	632	101	
CC(C)[C@@H]1NC(=O)[C@H](CCCCN)NC(=O)[C@@H](Cc2c[nH]c3ccccc23)NC(=O)[C@H](Cc2cccnc2)NC(=O)[C@H](NC(=O)[C@@H](N)Cc2ccc([N+](=O)[O-])cc2)CSSC[C@@H](C(=O)N[C@@H](Cc2ccc(O)cc2)C(N)=O)NC1=O (H-[Phe(4-NO2)][dC][3Pal][dW]KVCY-NH2; disulfide 2-7)	245	35.3	235	757	529	
CC(C)[C@@H]1NC(=O)[C@H](CCCCN)NC(=O)[C@@H](Cc2c[nH]c3ccccc23)NC(=O)[C@H](Cc2ccc(O)cc2)NC(=O)[C@@H](NC(=O)[C@H](N)Cc2ccc3ccccc3c2)CSSC[C@H](C(=O)N[C@@H](Cc2ccc3ccccc3c2)C(N)=O)NC1=O (stereo in doubt; 27)	1000	139	1000	1000		

Reference: ChEMBL document CHEMBL1131316, “Potent antagonists of somatostatin: synthesis and biology” (J Med Chem, 1998)
